Laboratory results from ChEMBL document CHEMBL4715736, “Identification of anticancer agents based on the thieno[2,3-b]pyridine and 1H-pyrazole molecular scaffolds” (2016).

What was measured:
Type in all cases: functional
IGROV-1 [1] = experiment: Growth inhibition of human IGROV-1 cells incubated for 48 hrs by sulforhodamine B assay
How it was run: (§1)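 NCI60 panel at the NCI Developmental Therapeutics Program. Only compounds active in the 10 µM screen went to dose-response testing. GI50, the concentration giving 50% of maximal inhibition of proliferation, and TGI, the concentration giving total growth inhibition, were derived from the dose-response curves.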

SN12C = experiment: Growth inhibition of human SN12C cells assessed as cell growth at 100 uM incubated for 48 hrs by sulforhodamine B assay relative to control; details: read-out: Activity
Malme-3M = experiment: Growth inhibition of human Malme-3M cells assessed as cell growth at 0.1 uM incubated for 48 hrs by sulforhodamine B assay relative to control; details: read-out: Activity
CAKI-1 = experiment: Growth inhibition of human CAKI-1 cells assessed as cell growth at 0.01 uM incubated for 48 hrs by sulforhodamine B assay relative to control; details: read-out: Activity
How it was run: (§2)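 NCI Developmental Therapeutics Program NCI60 panel. Compounds that were active in the 10 µM one-dose screen went on to dose–response testing. Growth at each concentration is expressed relative to untreated control (100%). GI50 (concentration giving 50% of maximal inhibition of proliferation) and TGI (concentration giving total growth inhibition) were derived from the curves.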

TK-10 = experiment: Growth inhibition of human TK-10 cells assessed as cell growth at 0.01 uM incubated for 48 hrs by sulforhodamine B assay relative to control; details: read-out: Activity
SK-MEL-28 = experiment: Growth inhibition of human SK-MEL-28 cells assessed as cell growth at 1 uM incubated for 48 hrs by sulforhodamine B assay relative to control; details: read-out: Activity
OVCAR-5 [2] = experiment: Growth inhibition of human OVCAR-5 cells assessed as cell growth at 1 uM incubated for 48 hrs by sulforhodamine B assay relative to control; details: read-out: Activity
HCT-116 [3] = experiment: Growth inhibition of human HCT-116 cells assessed as cell growth at 0.01 uM incubated for 48 hrs by sulforhodamine B assay relative to control; details: read-out: Activity
SF-268 [4] = experiment: Growth inhibition of human SF-268 cells incubated for 48 hrs by sulforhodamine B assay
How it was run: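 NCI DTP 60-line human tumour panel. Dose-response curves were run only for ligands active in the initial 10 µM screen. GI50 (concentration giving 50% of maximal inhibition of proliferation) and TGI (concentration giving total growth inhibition) were derived from these curves.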

SK-MEL-5 [5] = experiment: Growth inhibition of human SK-MEL-5 cells assessed as cell growth at 1 uM incubated for 48 hrs by sulforhodamine B assay relative to control; details: read-out: Activity
HOP-92 = experiment: Growth inhibition of human HOP-92 cells assessed as cell growth at 0.1 uM incubated for 48 hrs by sulforhodamine B assay relative to control; details: read-out: Activity
T47D = experiment: Growth inhibition of human T47D cells assessed as cell growth at 100 uM incubated for 48 hrs by sulforhodamine B assay relative to control; details: read-out: Activity
LOX IMVI = experiment: Growth inhibition of human LOX IMVI cells incubated for 48 hrs by sulforhodamine B assay; how it was run: as §1
SK-OV-3 = experiment: Growth inhibition of human SK-OV-3 cells assessed as cell growth at 100 uM incubated for 48 hrs by sulforhodamine B assay relative to control; details: read-out: Activity
SF-268 [6] = experiment: Growth inhibition of human SF-268 cells assessed as cell growth at 0.1 uM incubated for 48 hrs by sulforhodamine B assay relative to control; details: read-out: Activity
786-0 = experiment: Growth inhibition of human 786-0 cells assessed as cell growth at 0.1 uM incubated for 48 hrs by sulforhodamine B assay relative to control; details: read-out: Activity; how it was run: as §2
HCC 2998 = experiment: Growth inhibition of human HCC 2998 cells assessed as cell growth at 1 uM incubated for 48 hrs by sulforhodamine B assay relative to control; details: read-out: Activity; how it was run: as §2
OVCAR-5 [7] = experiment: Growth inhibition of human OVCAR-5 cells assessed as cell growth at 100 uM incubated for 48 hrs by sulforhodamine B assay relative to control; details: read-out: Activity
SK-MEL-5 [8] = experiment: Growth inhibition of human SK-MEL-5 cells assessed as cell growth at 0.1 uM incubated for 48 hrs by sulforhodamine B assay relative to control; details: read-out: Activity
ACHN = experiment: Growth inhibition of human ACHN cells assessed as cell growth at 1 uM incubated for 48 hrs by sulforhodamine B assay relative to control; details: read-out: Activity
HCT-116 [9] = experiment: Growth inhibition of human HCT-116 cells assessed as cell growth at 100 uM incubated for 48 hrs by sulforhodamine B assay relative to control; details: read-out: Activity
MDA-MB-435 = experiment: Growth inhibition of human MDA-MB-435 cells assessed as cell growth at 0.01 uM incubated for 48 hrs by sulforhodamine B assay relative to control; details: read-out: Activity
IGROV-1 [10] = experiment: Growth inhibition of human IGROV-1 cells assessed as cell growth at 100 uM incubated for 48 hrs by sulforhodamine B assay relative to control; details: read-out: Activity
HCT-116 [11] = experiment: Growth inhibition of human HCT-116 cells assessed as cell growth at 0.1 uM incubated for 48 hrs by sulforhodamine B assay relative to control; details: read-out: Activity
Hs-578T = experiment: Growth inhibition of human Hs-578T cells assessed as cell growth at 0.01 uM incubated for 48 hrs by sulforhodamine B assay relative to control; details: read-out: Activity
SK-MEL-5 [12] = experiment: Growth inhibition of human SK-MEL-5 cells assessed as cell growth at 100 uM incubated for 48 hrs by sulforhodamine B assay relative to control; details: read-out: Activity
HOP-62 [13] = experiment: Growth inhibition of human HOP-62 cells assessed as cell growth at 0.01 uM incubated for 48 hrs by sulforhodamine B assay relative to control; details: read-out: Activity
OVCAR-4 = experiment: Growth inhibition of human OVCAR-4 cells assessed as cell growth at 100 uM incubated for 48 hrs by sulforhodamine B assay relative to control; details: read-out: Activity
RXF 393 = experiment: Growth inhibition of human RXF 393 cells assessed as cell growth at 100 uM incubated for 48 hrs by sulforhodamine B assay relative to control; details: read-out: Activity
HCT-15 = experiment: Growth inhibition of human HCT-15 cells assessed as cell growth at 100 uM incubated for 48 hrs by sulforhodamine B assay relative to control; details: read-out: Activity
HOP-62 [14] = experiment: Growth inhibition of human HOP-62 cells assessed as cell growth at 1 uM incubated for 48 hrs by sulforhodamine B assay relative to control; details: read-out: Activity
OVCAR-3 = experiment: Growth inhibition of human OVCAR-3 cells assessed as cell growth at 0.01 uM incubated for 48 hrs by sulforhodamine B assay relative to control; details: read-out: Activity
SK-MEL-2 [15] = experiment: Growth inhibition of human SK-MEL-2 cells assessed as cell growth at 1 uM incubated for 48 hrs by sulforhodamine B assay relative to control; details: read-out: Activity
SK-MEL-2 [16] = experiment: Growth inhibition of human SK-MEL-2 cells assessed as cell growth at 100 uM incubated for 48 hrs by sulforhodamine B assay relative to control; details: read-out: Activity
PC-3 = experiment: Growth inhibition of human PC-3 cells assessed as cell growth at 100 uM incubated for 48 hrs by sulforhodamine B assay relative to control; details: read-out: Activity

Row | SMILES | GI50 (IGROV-1 [1]) | LC50 (IGROV-1 [1]) | TGI (IGROV-1 [1]) | growth at 100 µM (SN12C) | growth at 0.1 µM (Malme-3M) | growth at 0.01 µM (CAKI-1) | growth at 1 µM (SK-MEL-28) | growth at 1 µM (OVCAR-5 [2]) | growth at 0.01 µM (HCT-116 [3]) | GI50 (SF-268 [4]) | LC50 (concentration killing 50% of cells) (SF-268 [4]) | TGI (SF-268 [4]) | growth at 1 µM (SK-MEL-5 [5]) | growth at 0.1 µM (HOP-92) | growth at 100 µM (T47D) | GI50 (LOX IMVI) | LC50 (LOX IMVI) | TGI (LOX IMVI) | growth at 0.1 µM (SF-268 [6]) | growth at 0.1 µM (786-0) | also measured
1 | CCc1ccccc1NC(=O)c1sc2nc3c(cc2c1N)C(=O)CCC3 | 13.7 µM | > 100 µM | > 100 µM | 22% | 84% | 89% | 49% | 50% | 99% | 10.1 µM | > 100 µM | > 100 µM | 11% | 69% | -5% | 0.645 µM | > 100 µM | > 100 µM | 93% | 89% | growth at 0.01 µM (TK-10): 93%; growth at 100 µM (SK-OV-3): -4%; growth at 1 µM (HCC 2998): 56%; growth at 100 µM (OVCAR-5 [7]): 7%; growth at 0.1 µM (SK-MEL-5 [8]): 82%; growth at 1 µM (ACHN): 43%; growth at 100 µM (HCT-116 [9]): 6%; growth at 0.01 µM (MDA-MB-435): 92%; growth at 100 µM (IGROV-1 [10]): 7%; growth at 0.1 µM (HCT-116 [11]): 99%; growth at 0.01 µM (Hs-578T): 93%; growth at 100 µM (SK-MEL-5 [12]): 2%; growth at 0.01 µM (HOP-62 [13]): 91%; growth at 100 µM (OVCAR-4): 8%; growth at 100 µM (RXF 393): -41%; growth at 100 µM (HCT-15): 19%; growth at 1 µM (HOP-62 [14]): 33%; growth at 0.01 µM (OVCAR-3): 107%; growth at 1 µM (SK-MEL-2 [15]): 31%; growth at 100 µM (SK-MEL-2 [16]): 7%
2 | Cc1ccc(NC(=O)c2sc3nc4c(cc3c2N)C(=O)CCC4)cc1C | 1.09 µM | > 100 µM | > 100 µM | 17% | 86% | 96% | 51% | 66% | 99% | 3.07 µM | > 100 µM | > 100 µM | 21% | 72% | -13% | 0.716 µM | > 100 µM | > 100 µM | 94% | 88% | growth at 0.01 µM (TK-10): 96%; growth at 100 µM (SK-OV-3): 8%; growth at 1 µM (HCC 2998): 57%; growth at 100 µM (OVCAR-5 [7]): 31%; growth at 0.1 µM (SK-MEL-5 [8]): 90%; growth at 1 µM (ACHN): 46%; growth at 100 µM (HCT-116 [9]): 8%; growth at 0.01 µM (MDA-MB-435): 95%; growth at 100 µM (IGROV-1 [10]): 10%; growth at 0.1 µM (HCT-116 [11]): 90%; growth at 0.01 µM (Hs-578T): 93%; growth at 100 µM (SK-MEL-5 [12]): -57%; growth at 0.01 µM (HOP-62 [13]): 89%; growth at 100 µM (OVCAR-4): 18%; growth at 100 µM (RXF 393): 14%; growth at 100 µM (HCT-15): 7%; growth at 1 µM (HOP-62 [14]): 40%; growth at 0.01 µM (OVCAR-3): 102%; growth at 1 µM (SK-MEL-2 [15]): 22%; growth at 100 µM (SK-MEL-2 [16]): 18%
3 | CCc1cccc(C)c1NC(=O)c1sc2nc3c(cc2c1N)C(=O)CCC3 | 0.111 µM | > 100 µM | > 100 µM | -4% | 86% | 89% | 48% | 59% | 92% | 3.04 µM | > 100 µM | > 100 µM | 6% | 70% | -10% | 0.724 µM | > 100 µM | > 100 µM | 96% | 89% | growth at 1 µM (HCC 2998): 55%; growth at 100 µM (OVCAR-5 [7]): 30%; growth at 0.1 µM (SK-MEL-5 [8]): 89%; growth at 1 µM (ACHN): 44%; growth at 100 µM (HCT-116 [9]): 4%; growth at 0.01 µM (MDA-MB-435): 92%; growth at 100 µM (IGROV-1 [10]): 8%; growth at 0.1 µM (HCT-116 [11]): 96%; growth at 0.01 µM (Hs-578T): 93%; growth at 100 µM (SK-MEL-5 [12]): -78%; growth at 0.01 µM (HOP-62 [13]): 94%; growth at 100 µM (OVCAR-4): 10%; growth at 100 µM (RXF 393): 5%; growth at 100 µM (HCT-15): 7%; growth at 100 µM (PC-3): 18%; growth at 1 µM (HOP-62 [14]): 52%; growth at 0.01 µM (OVCAR-3): 101%
